Measurements: ChEMBL document CHEMBL5038575, “Novel Functionalized Cannabinoid Receptor Probes: Development of Exceptionally Potent Agonists” (J Med Chem, 2021)
The source made the active and inactive calls. The calls are words filed in the database; no cut-off is given here.

Test system: Mus musculus
Assay: Induction of hypothermia in C57BL/6 mouse assessed as reduction in body temperature at 0.1 mg/kg, ip measured after 24 hrs
Format: toxicity, organism-based
Conditions: in vivo

Compound | Activity
CC(C)(CCCCCCC#N)c1cc(O)c2c(c1)OC(C)(C)[C@@H]1CC[C@@H](CO)C[C@@H]21 | Toxic

Target: Cannabinoid receptor 1 (Rattus norvegicus, UniProt P20272)
Assay: Displacement of [3H]CP55940 from rat brain membrane CB1 receptor assessed as inhibition constant incubated for 1 hr by TopCount scintillation counting method
Format: cell membranes
Conditions: not given
Outline: (§1)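 Competition binding against [³H]CP-55,940. CB1 from rat brain membranes; CB2 from membranes of HEK293 cells expressing mouse or human CB2. IC50 obtained by nonlinear regression and converted to Ki. Three independent experiments in triplicate; mean with SEM.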

Sequence of Cannabinoid receptor 1 (Rattus norvegicus, UniProt P20272) (P20272 whole entry): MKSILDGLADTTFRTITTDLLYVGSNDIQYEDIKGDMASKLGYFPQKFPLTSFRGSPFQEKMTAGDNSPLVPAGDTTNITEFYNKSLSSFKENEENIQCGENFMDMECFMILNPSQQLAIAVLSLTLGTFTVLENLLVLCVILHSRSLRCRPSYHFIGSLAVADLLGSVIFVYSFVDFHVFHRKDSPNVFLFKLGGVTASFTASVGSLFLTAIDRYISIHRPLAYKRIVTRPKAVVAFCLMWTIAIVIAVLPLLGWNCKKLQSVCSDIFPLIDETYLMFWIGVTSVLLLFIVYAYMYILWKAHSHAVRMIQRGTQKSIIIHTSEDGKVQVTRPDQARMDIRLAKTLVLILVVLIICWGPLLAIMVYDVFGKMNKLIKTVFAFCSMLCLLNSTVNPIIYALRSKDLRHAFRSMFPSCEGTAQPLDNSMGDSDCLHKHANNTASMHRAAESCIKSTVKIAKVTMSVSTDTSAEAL

Compound | Ki [nM]
CC1(C)Oc2cc(C3(CCCCCCCN=[N+]=[N-])CCCC3)cc(O)c2[C@@H]2C[C@H](CO)CC[C@H]21 | 0.5
CC(C)(CCCCCCN=[N+]=[N-])c1cc(O)c2c(c1)OC(C)(C)[C@@H]1CC[C@@H](CO)C[C@@H]21 | 0.41
CC(C)(CCCCCCC#N)c1cc(O)c2c(c1)OC(C)(C)[C@@H]1CC[C@@H](CO)C[C@@H]21 | 0.4

Target: Cannabinoid receptor 2 (Mus musculus, UniProt P47936)
Assay: Displacement of [3H]CP55940 from mouse CB2 expressed in HEK293 cell membrane assessed as inhibition constant incubated for 1 hr by TopCount scintillation counting method
Format: cell membranes
Conditions: not given
Outline: as §1

Sequence of Cannabinoid receptor 2 (Mus musculus, UniProt P47936) (P47936 whole entry): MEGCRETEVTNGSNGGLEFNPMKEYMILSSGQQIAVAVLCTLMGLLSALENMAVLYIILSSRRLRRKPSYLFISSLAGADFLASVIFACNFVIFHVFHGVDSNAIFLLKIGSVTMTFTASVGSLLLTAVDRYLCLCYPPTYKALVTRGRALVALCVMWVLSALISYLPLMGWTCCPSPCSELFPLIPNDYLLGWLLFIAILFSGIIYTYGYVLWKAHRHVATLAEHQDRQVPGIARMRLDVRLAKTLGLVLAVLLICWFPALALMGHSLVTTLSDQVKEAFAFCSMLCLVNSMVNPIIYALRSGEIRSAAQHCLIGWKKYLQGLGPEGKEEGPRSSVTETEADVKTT

Compound | Ki [nM]
CC1(C)Oc2cc(C3(CCCCCCCN=[N+]=[N-])CCCC3)cc(O)c2[C@@H]2C[C@H](CO)CC[C@H]21 | 1.6
CC(C)(CCCCCCN=[N+]=[N-])c1cc(O)c2c(c1)OC(C)(C)[C@@H]1CC[C@@H](CO)C[C@@H]21 | 0.8
CC(C)(CCCCCCC#N)c1cc(O)c2c(c1)OC(C)(C)[C@@H]1CC[C@@H](CO)C[C@@H]21 | 0.8

Target: T1, Cannabinoid receptor 2 (Homo sapiens, UniProt P34972)
Assay: Displacement of [3H]CP55940 from human CB2 expressed in HEK293 cell membrane assessed as inhibition constant incubated for 1 hr by TopCount scintillation counting method
Format: cell membranes
Conditions: not given
Outline: as §1

T1 sequence (P34972 whole entry): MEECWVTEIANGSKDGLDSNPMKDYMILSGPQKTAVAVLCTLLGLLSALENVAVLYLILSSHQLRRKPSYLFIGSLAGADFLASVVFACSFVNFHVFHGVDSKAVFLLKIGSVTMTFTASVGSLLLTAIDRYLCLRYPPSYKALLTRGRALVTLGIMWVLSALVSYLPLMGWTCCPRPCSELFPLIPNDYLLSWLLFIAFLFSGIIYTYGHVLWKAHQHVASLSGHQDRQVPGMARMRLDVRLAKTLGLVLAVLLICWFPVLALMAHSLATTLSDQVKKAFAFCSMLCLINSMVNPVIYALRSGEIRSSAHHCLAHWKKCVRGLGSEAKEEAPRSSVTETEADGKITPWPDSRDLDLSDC

Compound | Ki [nM]
CC1(C)Oc2cc(C3(CCCCCCCN=[N+]=[N-])CCCC3)cc(O)c2[C@@H]2C[C@H](CO)CC[C@H]21 | 1.5
CC(C)(CCCCCCN=[N+]=[N-])c1cc(O)c2c(c1)OC(C)(C)[C@@H]1CC[C@@H](CO)C[C@@H]21 | 1.4
CC(C)(CCCCCCC#N)c1cc(O)c2c(c1)OC(C)(C)[C@@H]1CC[C@@H](CO)C[C@@H]21 | 0.4

Target: Cannabinoid receptor 1 (Rattus norvegicus) (UniProt P20272)
Assay: Displacement of [3H]CP55940 from rat brain membrane CB1 assessed as reduction in maximum binding capacity at 4 nM incubated for 1 hr by TopCount scintillation counting method relative to control
Format: cell membranes
Conditions: filed as agonist
Outline: (§2)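 Wash-resistant binding. […] Saturation binding used 25 μg protein, [³H]CP-55,940 at 0.5–23.8 nM and 4 μM unlabeled CP-55,940 for nonspecific binding, 1 h at 30 °C. Samples were filtered and counted by scintillation. Bmax came from one-site fits; % reduction was taken versus untreated control.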

Sequence of Cannabinoid receptor 1 (Rattus norvegicus) (P20272 whole entry): as the sequence (P20272 whole entry) above

Compound | Bmax [%]
CC1(C)Oc2cc(C3(CCCCCCCN=[N+]=[N-])CCCC3)cc(O)c2[C@@H]2C[C@H](CO)CC[C@H]21 | 48
CC(C)(CCCCCCN=[N+]=[N-])c1cc(O)c2c(c1)OC(C)(C)[C@@H]1CC[C@@H](CO)C[C@@H]21 | 75
CC(C)(CCCCCCC#N)c1cc(O)c2c(c1)OC(C)(C)[C@@H]1CC[C@@H](CO)C[C@@H]21 | 76

Target: T1, Cannabinoid receptor 2
Assay: Displacement of [3H]CP55940 from CB2 (unknown origin) assessed as reduction in maximum binding capacity at 4 nM incubated for 1 hr by TopCount scintillation counting method relative to control
Conditions: not given
Outline: as §2

Compound | Bmax [%]
CC1(C)Oc2cc(C3(CCCCCCCN=[N+]=[N-])CCCC3)cc(O)c2[C@@H]2C[C@H](CO)CC[C@H]21 | 37

Same assay, conditions: filed as agonist

Compound | Bmax [%]
CC(C)(CCCCCCN=[N+]=[N-])c1cc(O)c2c(c1)OC(C)(C)[C@@H]1CC[C@@H](CO)C[C@@H]21 | 63
CC(C)(CCCCCCC#N)c1cc(O)c2c(c1)OC(C)(C)[C@@H]1CC[C@@H](CO)C[C@@H]21 | 60

Target: T2, Cannabinoid receptor 1 (Homo sapiens, UniProt P21554)
Assay: Agonist activity at 3xHA tagged human CB1 receptor expressed in CHO-K1 cells assessed as reduction in forskolin-stimulated cAMP accumulation by measuring maximal efficacy incubated for 30 mins by cAMP assay relative to CP-55940
Format: functional, cell-based
Conditions: filed as agonist
Outline: (§3)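 CHO-K1 cells stably expressing 3xHA-tagged CB1 or CB2, plated at 4000 cells/well in Opti-MEM with 1% FBS for 3 h at 37 °C. Cells cotreated with 25 μM RO-20-1724, 20 μM forskolin and agonist for 30 min at 37 °C, then lysed. cAMP read by HTRF (665/620 nm) after 1 h at room temperature in the dark. Data normalized to vehicle and 100 nM CP-55,940; three-parameter nonlinear regression; ≥4 experiments in duplicate.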

T2 sequence (P21554 whole entry): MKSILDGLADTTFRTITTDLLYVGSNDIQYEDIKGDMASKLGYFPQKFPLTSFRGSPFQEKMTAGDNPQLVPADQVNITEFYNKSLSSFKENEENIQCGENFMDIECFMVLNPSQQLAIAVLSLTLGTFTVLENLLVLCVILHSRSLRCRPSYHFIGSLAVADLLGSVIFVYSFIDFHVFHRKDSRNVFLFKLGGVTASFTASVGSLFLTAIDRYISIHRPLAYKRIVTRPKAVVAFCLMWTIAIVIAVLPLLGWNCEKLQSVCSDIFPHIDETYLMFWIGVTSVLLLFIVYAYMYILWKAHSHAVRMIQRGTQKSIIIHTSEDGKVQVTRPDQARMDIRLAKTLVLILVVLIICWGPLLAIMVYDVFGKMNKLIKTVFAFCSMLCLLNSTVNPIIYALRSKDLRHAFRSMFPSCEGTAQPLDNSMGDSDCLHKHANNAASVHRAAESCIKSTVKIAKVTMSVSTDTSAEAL

Compound | Emax [%]
CC(C)(CCCCCCN=[N+]=[N-])c1cc(O)c2c(c1)OC(C)(C)[C@@H]1CC[C@@H](CO)C[C@@H]21 | 99
CC(C)(CCCCCCC#N)c1cc(O)c2c(c1)OC(C)(C)[C@@H]1CC[C@@H](CO)C[C@@H]21 | 103

Target: T1, Cannabinoid receptor 2
Assay: Agonist activity at 3xHA tagged human CB2 receptor expressed in CHO-K1 cells assessed as reduction in forskolin-stimulated cAMP accumulation by measuring maximal efficacy incubated for 30 mins by cAMP assay relative to CP-55940
Format: functional, cell-based
Conditions: filed as agonist
Outline: as §3

Compound | Emax [%]
CC(C)(CCCCCCN=[N+]=[N-])c1cc(O)c2c(c1)OC(C)(C)[C@@H]1CC[C@@H](CO)C[C@@H]21 | 72
CC(C)(CCCCCCC#N)c1cc(O)c2c(c1)OC(C)(C)[C@@H]1CC[C@@H](CO)C[C@@H]21 | 70

Target: T2, Cannabinoid receptor 1
Assay: Agonist activity at 3xHA tagged human CB1 receptor expressed in CHO-K1 cells assessed as reduction in forskolin-stimulated cAMP accumulation incubated for 30 mins by cAMP assay
Format: functional, cell-based
Conditions: not given

Compound | EC50 [nM]
CC(C)(CCCCCCN=[N+]=[N-])c1cc(O)c2c(c1)OC(C)(C)[C@@H]1CC[C@@H](CO)C[C@@H]21 | 0.098
CC(C)(CCCCCCC#N)c1cc(O)c2c(c1)OC(C)(C)[C@@H]1CC[C@@H](CO)C[C@@H]21 | 0.088

Target: T1, Cannabinoid receptor 2
Assay: Agonist activity at 3xHA tagged human CB2 receptor expressed in CHO-K1 cells assessed as reduction in forskolin-stimulated cAMP accumulation incubated for 30 mins by cAMP assay
Format: functional, cell-based
Conditions: not given

Compound | EC50 [nM]
CC(C)(CCCCCCN=[N+]=[N-])c1cc(O)c2c(c1)OC(C)(C)[C@@H]1CC[C@@H](CO)C[C@@H]21 | 0.77
CC(C)(CCCCCCC#N)c1cc(O)c2c(c1)OC(C)(C)[C@@H]1CC[C@@H](CO)C[C@@H]21 | 0.38

Test system: Mus musculus
Assay: Antinociceptive activity in CD-1 mouse model of thermal-induced nociception assessed as maximum efficacy causing increase in tail withdrawal latency administered intraperitonially for 6 hrs by tail flick test
Format: functional, organism-based
Conditions: dose 0.03-1 mg/kg
Outline: (§4)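 Male CD-1 mice, 25–30 g, n = 6/dose, each used once. Drug was dissolved in 2% DMSO, 4% Tween 80 and 4% propylene glycol, then diluted with saline, and given ip at 10 mL/kg. Tail immersed in a 52 °C water bath; latency recorded at baseline and at 20, 60, 180 and 360 min after injection. Results expressed as % maximum possible effect; ED50 given with 95% CI.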

Compound | Activity
CC(C)(CCCCCCC#N)c1cc(O)c2c(c1)OC(C)(C)[C@@H]1CC[C@@H](CO)C[C@@H]21 | Dose-Dependent Effect

Test system: Mus musculus
Assay: Antinociceptive activity in CD-1 mouse model of thermal-induced nociception assessed as increase in tail withdrawal latency administered intraperitonially for 6 hrs by tail flick test
Format: functional
Conditions: CD-1, ip
Outline: as §4

Compound | ED50 [mg/kg]
CC(C)(CCCCCCC#N)c1cc(O)c2c(c1)OC(C)(C)[C@@H]1CC[C@@H](CO)C[C@@H]21 | 0.12

Test system: Mus musculus
Assay: Antinociceptive activity in CD-1 mouse model of thermal-induced nociception assessed as maximum efficacy causing increase in tail withdrawal latency at 0.03 to 1 mg/kg, ip measured 20 mins post-injection by tail flick test
Format: functional, organism-based
Conditions: dose 0.03-1 mg/kg
Outline: as §4

Compound | Activity
CC(C)(CCCCCCC#N)c1cc(O)c2c(c1)OC(C)(C)[C@@H]1CC[C@@H](CO)C[C@@H]21 | Active

Test system: Mus musculus
Assay: Antinociceptive activity in CD-1 mouse model of thermal-induced nociception assessed as maximum efficacy causing increase in tail withdrawal latency at 0.03 mg/kg, ip measured 60 mins post-injection by tail flick test
Format: functional, organism-based
Conditions: not given
Outline: as §4

Compound | Activity
CC(C)(CCCCCCC#N)c1cc(O)c2c(c1)OC(C)(C)[C@@H]1CC[C@@H](CO)C[C@@H]21 | inactive

Test system: not listed separately
Assay: Toxicity in C57BL/6 mouse assessed as reduction in locomotion at 0.1 to 1 mg/kg, ip measured after 20 mins
Format: organism-based
Conditions: in vivo, dose 0.1-1 mg/kg
Outline: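 C57BL/6 mice, n = 6–7/treatment, given ip drug in 2% DMSO/1% Tween 80/saline at 0.1–1.0 mg/kg. Habituated to the apparatus in the morning. Placed in an infrared beam activity monitor 20 min after injection; ambulatory and horizontal counts recorded over 10 min.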

Compound | Activity
CC(C)(CCCCCCC#N)c1cc(O)c2c(c1)OC(C)(C)[C@@H]1CC[C@@H](CO)C[C@@H]21 | Toxic

Test system: not listed separately
Assay: Toxicity in […] mouse assessed as reduction in gastrointestinal motility by measuring colonic expulsion at 0.1 mg/kg, ip measured after 20 to 220 mins
Format: organism-based
Conditions: in vivo, time 20-220 min
Outline: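 Mice, n = 6–7/treatment, given vehicle (DMSO/Tween 80/saline 2:1:17) or 0.1 mg/kg ip. At 20, 120 and 220 min, under light isoflurane, a 2.5 mm glass bead was inserted 2 cm into the rectum. Time to bead expulsion was recorded.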

Compound | Activity
CC(C)(CCCCCCC#N)c1cc(O)c2c(c1)OC(C)(C)[C@@H]1CC[C@@H](CO)C[C@@H]21 | Toxic

Target: Cannabinoid receptor 1 (Rattus norvegicus) (UniProt P20272)
Assay: Displacement of [3H]CP55940 from rat brain membrane CB1 assessed as reduction in maximum binding capacity at 4 nM incubated for 1 hr followed by compound washout and measured after 60 to 180 mins by TopCount scintillation counting method
Format: cell membranes
Conditions: filed as agonist

Compound | Activity
CC(C)(CCCCCCC#N)c1cc(O)c2c(c1)OC(C)(C)[C@@H]1CC[C@@H](CO)C[C@@H]21 | Active
